Data from ChEMBL document CHEMBL3272319, “Alkyl streptozotocin analogues with improved biological activities” (J Med Chem, 1976).
Converted amounts (≈) assume the structure as drawn.

Assays:
[1] = Antitumor activity against mouse S180A allografted in ICR mouse assessed as tumor growth at 25 mg/kg, ip qd for 5 days measured on day 7 relative to control; type: functional; conditions: route intraperitoneal
Outline: (§1)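 Ascites Sarcoma 180 (1 × 10^7 cells) implanted into ICR mice, six animals per group. Five daily ip injections in saline (days 1–5). Sacrificed day 7. T/C % computed from total packed cell volume (ascites volume × PCV) vs controls. Grades: 100-66 = -, 65-41 = +, 40-11 = ++, 10-0 = +++.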

[2] = Antitumor activity against mouse S180A allografted in ICR mouse assessed as tumor growth at 50 mg/kg, ip qd for 5 days measured on day 7 relative to control; type: functional; conditions: route intraperitoneal; outline: as §1
[3] = tested on: Mus musculus; test: Toxicity in ICR mouse allografted with mouse S180A assessed as mortality at 25 mg/kg, ip qd for 5 days; type: organism-based; design: dose 25 mg/kg, route intraperitoneal; conditions: in vivo, 120 h
Outline: (§2)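 Ascites Sarcoma 180 (1 × 10^7 cells) implanted into ICR mice, six per group; compound in saline ip once daily days 1-5; sacrifice on day 7; total packed cell volume (ascites volume × PCV) compared with controls as T/C %; mortality recorded.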

[4] = tested on: Mus musculus; test: Toxicity in ICR mouse allografted with mouse S180A assessed as mortality at 50 mg/kg, ip qd for 5 days; type: organism-based; design: dose 50 mg/kg, route intraperitoneal; conditions: in vivo, 120 h; outline: as §2
[5] = tested on: L1210; test: Antitumor activity against mouse L1210 cells allografted in BDF1 mouse assessed as increase in host lifespan at 50 mg/kg, ip qd for 5 days relative to control; type: functional; conditions: 120 h, route intraperitoneal
Outline: (§3)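 L1210 (1 × 10^5 cells) implanted into BDF1 mice, six per group; compound in saline ip once daily days 1-5; effect read as % increase in life span, ILS = [(treated life span/control life span) − 1] × 100.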

[6] = tested on: L1210; test: Antitumor activity against mouse L1210 cells allografted in BDF1 mouse assessed as increase in host lifespan at 100 mg/kg, ip qd for 5 days relative to control; type: functional; conditions: 120 h, route intraperitoneal; outline: as §3
[7] = tested on: L1210; test: Antitumor activity against mouse L1210 cells allografted in BDF1 mouse assessed as increase in host lifespan at 200 mg/kg, ip qd for 5 days relative to control; type: functional; conditions: 120 h, route intraperitoneal; outline: as §3
[8] = tested on: Mus musculus; test: Toxicity in BDF1 mouse allografted with mouse L1210 cells assessed as mortality at 50 mg/kg, ip qd for 5 days; type: organism-based; design: dose 50 mg/kg, route intraperitoneal; conditions: in vivo, 120 h; outline: as §3
[9] = tested on: Mus musculus; test: Toxicity in BDF1 mouse allografted with mouse L1210 cells assessed as mortality at 100 mg/kg, ip qd for 5 days; type: organism-based; design: dose 100 mg/kg, route intraperitoneal; conditions: in vivo, 120 h; outline: as §3
[10] = tested on: Mus musculus; test: Toxicity in BDF1 mouse allografted with mouse L1210 cells assessed as mortality at 200 mg/kg, ip qd for 5 days; type: organism-based; design: dose 200 mg/kg, route intraperitoneal; conditions: in vivo, 120 h; outline: as §3
[11] = tested on: Rattus norvegicus; test: Diabetogenic activity in Wistar rat assessed as increase in blood sugar level at 65 mg/kg, iv administered as single dose by glucose oxidase method; type: ADME, organism-based; design: dose 65 mg/kg, route intravenous; conditions: in vivo
Outline: (§4)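 Male Wistar rats, about 200 g, five per group, fasted 16 h. Single iv dose into the femoral vein in physiological saline, equimolar across compounds. Caudal-vein blood sampled at set times over 24 h. Sugar measured by glucose oxidase.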

[12] = tested on: Rattus norvegicus; test: Diabetogenic activity in Wistar rat assessed as increase in blood sugar level at 20 mg/kg, ip qd for 1 month measured 24 hrs last drug dosage by glucose oxidase method; type: ADME, organism-based; design: dose 20 mg/kg, route intraperitoneal; conditions: in vivo
Outline: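 Male Wistar rats, about 150 g, five per group. Drug in physiological saline given ip qd on days 1–30. Blood drawn 24 h after the last dose. Sugar measured by glucose oxidase.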

[13] = tested on: Bacillus subtilis; test: Antibacterial activity against Bacillus subtilis ATCC 6633 assessed as growth inhibition after 18 hrs by broth dilution method; type: functional; conditions: ATCC 6633, 18 h
Outline: (§5)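 Twofold serial dilutions in heart infusion broth. Inoculum was a 24-h heart infusion broth culture diluted 100-fold in physiological saline. Tubes incubated 30 °C for 18 h; the table footnote gives 32 °C for 24 h. MIC in µg/ml is the lowest level giving complete growth inhibition.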

[14] = tested on: Escherichia coli; test: Antibacterial activity against Escherichia coli NIHJ JC-2 assessed as growth inhibition after 18 hrs by broth dilution method; type: functional; conditions: NIHJ JC-2, 18 h; outline: as §5
[15] = tested on: Klebsiella pneumoniae; test: Antibacterial activity against Klebsiella pneumoniae ATCC 10031 assessed as growth inhibition after 18 hrs by broth dilution method; type: functional; conditions: ATCC 10031, 18 h; outline: as §5
[16] = tested on: Proteus vulgaris; test: Antibacterial activity against Proteus vulgaris AHU 1469 assessed as growth inhibition after 18 hrs by broth dilution method; type: functional; conditions: AHU 1469, 18 h; outline: as §5
[17] = tested on: Pseudomonas fluorescens; test: Antibacterial activity against Pseudomonas fluorescens NIHJ B-254 assessed as growth inhibition after 18 hrs by broth dilution method; type: functional; conditions: NIHJ B-254, 18 h; outline: as §5
[18] = tested on: Salmonella typhi; test: Antibacterial activity against Salmonella typhi IFM 3020 assessed as growth inhibition after 18 hrs by broth dilution method; type: functional, Salmonella enterica subsp. enterica serovar Typhi; conditions: Salmonella enterica, IFM 3020, 18 h
Outline: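 Twofold serial dilutions in heart infusion broth; inoculum from 24 h heart infusion broth culture diluted 100-fold in physiological saline; tubes incubated 30 °C for 18 h; MIC (µg/ml) = lowest level giving complete growth inhibition.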

[19] = tested on: Micrococcus luteus; test: Antibacterial activity against Sarcina lutea ATCC 9341 assessed as growth inhibition after 18 hrs by broth dilution method; type: functional; conditions: ATCC 9341, 18 h; outline: as §5
[20] = tested on: Shigella sonnei; test: Antibacterial activity against Shigella sonnei assessed as growth inhibition after 18 hrs by broth dilution method; type: functional; outline: as §5
[21] = tested on: Staphylococcus aureus; test: Antibacterial activity against Staphylococcus aureus FDA 209P JC-1 assessed as growth inhibition after 18 hrs by broth dilution method; type: functional; conditions: FDA 209P JC-1, 18 h; outline: as §5
[22] = (§6) Acute toxicity in ip dosed JCL-ICR mouse assessed as animal death; type: organism-based; conditions: JCL-ICR, in vivo
Outline: (§7)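 Groups of ten female JCL-ICR mice given single ip dose in physiological saline; deaths followed over 7 days; LD50 (and LD10) derived by Litchfield–Wilcoxon method.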

[23] = tested on: Mus musculus; test: as §6; type: organism-based; conditions: in vivo; outline: as §7
[24] = Acute toxicity in iv dosed mouse; type: organism-based; conditions: in vivo
[25] = Acute toxicity in iv dosed dog; type: organism-based, Canis lupus familiaris; conditions: in vivo
[26] = Therapeutic index, ratio of LD10 for JCL-ICR mouse to ED90 for mouse S180A cells allografted in ICR mouse; conditions: read-out: TI
[27] = tested on: Mus musculus; test: Toxicity in ip dosed BDF1 mouse allografted with mouse L1210 cells assessed as optimal dose required for mortality administered qd for 5 days; type: organism-based; conditions: in vivo, 120 h
[28] = Antitumor activity against mouse S180A cells allografted in ip dosed ICR mouse administered qd for 5 days; type: functional; conditions: 120 h; outline: as §1
[29] = tested on: L1210; test: Antitumor activity against mouse L1210 cells allografted in ip dosed BDF1 mouse assessed as 30% increase in host lifespan administered for qd for 5 days; type: functional
[30] = Antitumor activity against mouse S180A allografted in ICR mouse assessed as tumor growth at 100 mg/kg, ip qd for 5 days measured on day 7 relative to control; type: functional; conditions: route intraperitoneal; outline: as §1
[31] = tested on: Mus musculus; test: Toxicity in ICR mouse allografted with mouse S180A assessed as mortality at 100 mg/kg, ip qd for 5 days; type: organism-based; design: dose 100 mg/kg, route intraperitoneal; conditions: in vivo, 120 h; outline: as §2
[32] = tested on: Enterococcus faecalis; test: Antibacterial activity against Streptococcus faecalis ATCC 10541 assessed as growth inhibition after 18 hrs by broth dilution method; type: functional; conditions: ATCC 10541, 18 h; outline: as §5
[33] = tested on: Mus musculus; test: Ratio of compound LD10 to streptozotocin LD10 for JCL-ICR mouse; type: ADME, organism-based; conditions: in vivo
[34] = Ratio of compound LD50 to streptozotocin LD50 for JCL-ICR mouse; type: ADME, organism-based; conditions: in vivo
[35] = tested on: Rattus norvegicus; test: Diabetogenic activity in iv dosed Wistar rat assessed as increase in blood sugar level administered as single dose by glucose oxidase method; type: ADME, organism-based; conditions: in vivo; outline: as §4

SMILES | ILS at 50 mg/kg [5] [%] | Activity [8] | MIC [13] [µg/mL] | MIC [14] [µg/mL] | MIC [15] [µg/mL] | MIC [16] [µg/mL] | MIC [17] [µg/mL] | MIC [18] [µg/mL] | MIC [19] [µg/mL] | MIC [20] [µg/mL] | MIC [21] [µg/mL] | LD50 [22] [mg/kg] | LD10 [23] [mg/kg] | further results
CN(N=O)C(=O)N[C@@H](C=O)[C@@H](O)[C@H](O)[C@H](O)CO [STREPTOZOCIN] | 44 | Non-toxic | 12.5 (≈ 47.1 µM) | 12.5 (≈ 47.1 µM) | > 200 | 0.4 (≈ 1.51 µM) | 6.3 (≈ 23.8 µM) | > 200 | > 200 | > 200 | 1.6 (≈ 6.03 µM) | 360 | 235 | T/C [1]: 40%; T/C [2]: 26%; Activity [3]: Non-toxic; Activity [4]: Non-toxic; ILS at 100 mg/kg [6]: 76%; ILS at 200 mg/kg [7]: 0%; Activity [9]: Non-toxic; Activity [10]: Non-toxic; Activity [11]: Toxic; Activity [12]: Toxic; LD50 [24]: 275 mg/kg; LD50 [25]: 50 mg/kg; selectivity ratio [26]: 2.6; Activity [27]: 100 mg/kg/day; ED90 [28]: 90 mg/kg/day; Activity [29]: 23 mg/kg/day
CCN(N=O)C(=O)N[C@H]1[C@H](OC)O[C@H](CO)[C@@H](O)[C@@H]1O | 14 | Non-toxic | > 1000 | > 1000 | > 1000 | > 1000 | > 1000 | > 1000 | > 1000 | > 1000 | > 1000 | 1700 | 1380 | T/C [30]: 65%; Activity [31]: Non-toxic; MIC [32]: > 1000 µg/mL; Ratio [33]: 2; selectivity ratio [34]: 2; Activity [35]: Non-toxic
